The values below come from publication PMC3969666 (Pharmacognosy Magazine, 2014).

Data set [1] has as its system influenza virus strain A/PR8/34(H1N1). It is filed as cell-based, influenza virus A/PR8/34(H1N1) in MDCK cells.
Data set [2] concerns Caco-2 cells. Nature of the data set: MTT cytotoxicity test of absorption enhancers with SHL on Caco-2 cells. The format is cell-based. The settings on record: 24 h, with addition of SHL, tested 0.005-1.28 mg/mL.
In data set [3] the test system is gastrointestinal membrane. Description: Gastrointestinal membrane toxicity by morphological observation. The format is in vivo. The settings on record: rat. The method, boiled down:
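Male Sprague–Dawley rats (~250 g) given SHL with or without absorption enhancers by oral gavage. After 8 h exposure, stomach, jejunum and colon were sectioned, with two sections per tissue on each slide. Sections were HE-stained and examined microscopically for mucosal morphology.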

For data set [4] the following is noted: enhancement of FD4 absorption; ref 17 (Gao et al., 2008); cited from earlier work.

For `NC(=O)c1ncn([C@@H]2O[C@H](CO)[C@@H](O)[C@H]2O)n1` [ribavirin, Ribavirin], the “inhibition rate on influenza virus” value in data set [1] is given as “remarkable increase in inhibition rate”.
Take `CCCCCCCCCC(=O)[O-].[Na+]` [sodium caprate]: the “concentration safe for the Caco-2 cells” value in data set [2] is given as “up to 0.64 mg/mL”. The “damage in the small intestine” value in data set [3] (oral with SHL, 150 mg/kg) was “significant damage in the small intestine”. Further, the “change in the morphology of the gastrointestinal membrane” value in data set [3] (oral with SHL, 25, 50, 100 mg/kg, 8 h exposure) is on record as “did not cause any significant change”. Moreover, in data set [3] (oral with SHL, different dosages (25-150 mg/kg)), the “damage in the gastro and colon tissues” value is “no significant damage”.
With chitosan hexamer, the “concentration at which absorption enhancing effect is almost saturable” value in data set [4] is ~0.5 % (w/v).
